According to ChEMBL document CHEMBL4390675, “Dopamine D4 Receptor-Selective Compounds Reveal Structure-Activity Relationships that Engender Agonist Efficacy” (J Med Chem, 2019):
Calls of active or inactive are those of the source. The calls are words filed in the database; no cut-off is given here.

Assays:
D(4) dopamine receptor [1] = molecular target: T1, D(4) dopamine receptor (Homo sapiens, UniProt P21917); test: Displacement of [3H]N-methylspiperone from human D4.4 receptor expressed in HEK293 cell membranes measured after 60 mins by scintillation counting method
T1 sequence (P21917 whole entry): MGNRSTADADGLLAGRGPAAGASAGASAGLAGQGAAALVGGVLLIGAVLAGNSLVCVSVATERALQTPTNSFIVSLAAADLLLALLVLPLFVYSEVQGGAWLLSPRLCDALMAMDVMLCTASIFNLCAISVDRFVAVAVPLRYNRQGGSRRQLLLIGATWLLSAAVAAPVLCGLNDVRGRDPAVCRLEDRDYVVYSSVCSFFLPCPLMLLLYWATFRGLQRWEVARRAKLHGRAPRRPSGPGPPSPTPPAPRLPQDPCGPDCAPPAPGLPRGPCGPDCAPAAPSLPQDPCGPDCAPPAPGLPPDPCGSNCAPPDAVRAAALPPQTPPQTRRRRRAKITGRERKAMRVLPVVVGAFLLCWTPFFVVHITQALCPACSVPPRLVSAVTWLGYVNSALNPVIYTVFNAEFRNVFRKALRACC
How it was run: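 Frozen HEK293 membranes stably expressing human D4.4R (30 μg/well) in EBSS-bicarbonate buffer, pH 7.4, were incubated with 0.4 nM [3H]N-methylspiperone and half-log compound dilutions (30% DMSO vehicle) for 60 min at room temperature. Nonspecific binding was defined by 10 μM (+)-butaclamol. Samples were filtered on GF/B filters and counted by scintillation.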

D(4) dopamine receptor [2] = molecular target: T1, D(4) dopamine receptor; test: Displacement of [3H](R)-(+)-7-OH-DPAT from human D4.4 receptor expressed in HEK293 cell membranes measured after 90 mins by scintillation counting method
How it was run: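 HEK293 cells stably expressing human D4.4R; membranes used fresh in 50 mM Tris, 10 mM MgCl2, 1 mM EDTA, pH 7.4. 60 μg protein/well with 3 nM [3H]-(R)-(+)-7-OH-DPAT (final), half-log dilutions in 30% DMSO, in triplicate. 90 min at room temperature, then GF/B filtration. Nonspecific binding with 10 μM (+)-butaclamol.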

D(2) dopamine receptor [3] = molecular target: T2, D(2) dopamine receptor (Homo sapiens, UniProt P14416); test: Agonist activity at human D2L receptor expressed in CHOK1 cells assessed as inhibition of forskolin-induced cAMP accumulation measured after 30 mins by Eu-cAMP tracer based TR-FRET assay relative to dopamine; type: cell-based; conditions: 0.5 h
D(2) dopamine receptor [4] = molecular target: T2, D(2) dopamine receptor; test: Antagonist activity at human D2L receptor expressed in CHOK1 cells assessed as suppression of dopamine-induced inhibition of forskolin-stimulated cAMP accumulation measured after 30 mins by Eu-cAMP tracer based TR-FRET assay relative to dopamine; type: cell-based; conditions: 0.5 h
[5] = molecular target: T3, D(4) dopamine receptor (Homo sapiens) (UniProt P21917); test: Agonist activity at human D4 receptor expressed in CHOK1 cells assessed as inhibition of forskolin-induced cAMP accumulation measured after 30 mins by Eu-cAMP tracer based TR-FRET assay relative to dopamine; type: functional, cell-based
T3 sequence (whole entry): T1 sequence (P21917 whole entry)
How it was run: (§1)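 LANCE Ultra TR-FRET cAMP assay in CHO-K1 cells stably expressing human D2R long isoform or D4R. Cells were plated in HBSS/5 mM HEPES/0.2 μM metabisulfite, then immediately given compound plus forskolin (10 μM final) for 30 min at room temperature. Eu-cAMP tracer and ULight-anti-cAMP were added for 2 h in the dark. Values are % of maximal dopamine signal, nonlinear regression of triplicate runs, n = 3–4.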

D(4) dopamine receptor [6] = molecular target: T1, D(4) dopamine receptor; test: Agonist activity at human D4 receptor expressed in CHOK1 cells assessed as inhibition of forskolin-induced cAMP accumulation measured after 30 mins by Eu-cAMP tracer based TR-FRET assay; type: functional, cell-based; how it was run: as §1
[7] = molecular target: T3, D(4) dopamine receptor (Homo sapiens); test: Antagonist activity at human D4 receptor expressed in CHOK1 cells assessed as suppression of dopamine-induced inhibition of forskolin-stimulated cAMP accumulation measured after 30 mins by Eu-cAMP tracer based TR-FRET assay relative to dopamine; type: functional, cell-based; parameters: concentration or dose not given beside the values
D(4) dopamine receptor [8] = molecular target: T1, D(4) dopamine receptor; test: Antagonist activity at human D4 receptor expressed in CHOK1 cells assessed as suppression of dopamine-induced inhibition of forskolin-stimulated cAMP accumulation measured after 30 mins by Eu-cAMP tracer based TR-FRET assay; type: functional, cell-based
D(2) dopamine receptor [9] = molecular target: T2, D(2) dopamine receptor; test: Agonist activity at human D2L receptor expressed in CHOK1 cells assessed as induction of beta-arrestin recruitment measured after 90 mins by luminescence assay relative to control; type: cell-based
How it was run: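 PathHunter enzyme-complementation assay in CHO-K1 cells stably expressing human D2R long isoform, seeded 2625 cells/well and incubated overnight. Compounds diluted in PBS with 0.2 μM sodium metabisulfite, tested at multiple concentrations, 90 min at 37 °C. Detection reagent then 45–60 min at room temperature, luminescence read. Normalized to maximal dopamine response. Nonlinear regression of triplicate runs, n = 3–4.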

D(3) dopamine receptor [10] = molecular target: T4, D(3) dopamine receptor (Homo sapiens, UniProt P35462); test: Agonist activity at human D3 receptor expressed in CHOK1 cells assessed as induction of beta-arrestin recruitment measured after 90 mins by luminescence assay relative to control; type: cell-based
How it was run: (§2)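 PathHunter enzyme-complementation assay in CHO-K1 cells stably expressing human D2R long isoform, D3R or D4R, seeded overnight in Ham's F12/10% FBS. Compounds were diluted in PBS with 0.2 μM sodium metabisulfite and applied at multiple concentrations for 90 min at 37 °C. Detection reagent was added for 45–60 min at room temperature, then luminescence was read. Values are % of maximal dopamine response, from nonlinear regression of triplicate runs, mean ± SEM, n = 3–4.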

D(3) dopamine receptor [11] = molecular target: T4, D(3) dopamine receptor; test: Antagonist activity at human D3 receptor expressed in CHOK1 cells assessed as inhibition of dopamine-induced beta-arrestin recruitment measured after 90 mins by luminescence assay relative to control; type: cell-based
How it was run: (§3)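 Antagonist-mode PathHunter β-arrestin assay in CHO-K1 cells stably expressing human D2R long isoform or D3R, seeded overnight. Compound dilutions in PBS with 0.2 μM metabisulfite were co-incubated with an EC80 dopamine concentration for 90 min at 37 °C. Detection reagent was added for 45–60 min at room temperature, then luminescence was read. Values are % of dopamine EC80 response, from nonlinear regression of triplicate runs, n = 3–4.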

[12] = molecular target: T3, D(4) dopamine receptor (Homo sapiens); test: Agonist activity at human D4 receptor expressed in CHOK1 cells assessed as induction of beta-arrestin recruitment measured after 90 mins by luminescence assay relative to control; type: cell-based; how it was run: as §2
D(4) dopamine receptor [13] = molecular target: T1, D(4) dopamine receptor; test: Agonist activity at human D4 receptor expressed in CHOK1 cells assessed as induction of beta-arrestin recruitment measured after 90 mins by luminescence assay; type: cell-based; how it was run: as §2
[14] = molecular target: T3, D(4) dopamine receptor (Homo sapiens); test: Antagonist activity at human D4 receptor expressed in CHOK1 cells assessed as inhibition of dopamine-induced beta-arrestin recruitment measured after 90 mins by luminescence assay relative to control; type: cell-based; parameters: concentration or dose not given beside the values
D(4) dopamine receptor [15] = molecular target: T1, D(4) dopamine receptor; test: Antagonist activity at human D4 receptor expressed in CHOK1 cells assessed as inhibition of dopamine-induced beta-arrestin recruitment measured after 90 mins by luminescence assay; type: cell-based; conditions: read-out: IC50
D(3) dopamine receptor [16] = molecular target: T4, D(3) dopamine receptor; test: Displacement of [3H]N-methylspiperone from human D3 receptor expressed in HEK293 cell membranes measured after 60 mins by scintillation counting method
How it was run: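 HEK293 cells stably expressing human D3R; membranes in EBSS buffer pH 7.4, stored at −80 °C. 20 μg protein/well with 0.4 nM [3H]N-methylspiperone (final), half-log dilutions in 30% DMSO, in triplicate. 60 min at room temperature, then GF/B filtration. Nonspecific binding with 10 μM (+)-butaclamol.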

D(3) dopamine receptor [17] = molecular target: T4, D(3) dopamine receptor; test: Displacement of [3H](R)-(+)-7-OH-DPAT from human D3 receptor expressed in HEK293 cell membranes measured after 90 mins by scintillation counting method
How it was run: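 Fresh HEK293 hD3R membranes (40 μg/well) in 50 mM Tris, 10 mM MgCl2, 1 mM EDTA, pH 7.4 were incubated with 0.5 nM [3H]-(R)-(+)-7-OH-DPAT and half-log compound dilutions in 30% DMSO for 90 min at room temperature. Nonspecific binding was defined with 10 μM (+)-butaclamol. Samples were filtered on PEI-soaked GF/B filters and counted by scintillation.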

D(2) dopamine receptor [18] = molecular target: T2, D(2) dopamine receptor; test: Antagonist activity at human D2L receptor expressed in CHOK1 cells assessed as inhibition of dopamine-induced beta-arrestin recruitment measured after 90 mins by luminescence assay relative to control; type: cell-based; how it was run: as §3
D(3) dopamine receptor [19] = molecular target: T4, D(3) dopamine receptor; test: Agonist activity at human D3 receptor expressed in CHOK1 cells assessed as induction of beta-arrestin recruitment measured after 90 mins by luminescence assay; type: cell-based; how it was run: as §2
D(3) dopamine receptor [20] = molecular target: T4, D(3) dopamine receptor; test: Antagonist activity at human D3 receptor expressed in CHOK1 cells assessed as inhibition of dopamine-induced beta-arrestin recruitment measured after 90 mins by luminescence assay; type: cell-based; how it was run: as §3
[21] = molecular target: D(1A) dopamine receptor (Homo sapiens) (UniProt P21728); test: Agonist activity at D1 receptor (unknown origin) stably expressed in CHOK1 cells assessed as induction of beta-arrestin recruitment measured after 90 mins by luminescence assay; type: cell-based
[22] = molecular target: D(1B) dopamine receptor (Homo sapiens) (UniProt P21918); test: Agonist activity at D5 receptor (unknown origin) stably expressed in CHOK1 cells assessed as induction of beta-arrestin recruitment measured after 90 mins by luminescence assay; type: cell-based
[23] = molecular target: D(1A) dopamine receptor (Homo sapiens) (UniProt P21728); test: Antagonist activity at D1 receptor (unknown origin) stably expressed in CHOK1 cells assessed as inhibition of dopamine-induced beta-arrestin recruitment measured after 90 mins by luminescence assay; type: cell-based
[24] = molecular target: D(1B) dopamine receptor (Homo sapiens) (UniProt P21918); test: Antagonist activity at D5 receptor (unknown origin) stably expressed in CHOK1 cells assessed as inhibition of dopamine-induced beta-arrestin recruitment measured after 90 mins by luminescence assay; type: cell-based
D(2) dopamine receptor [25] = molecular target: T2, D(2) dopamine receptor; test: Agonist activity at human D2L receptor expressed in CHOK1 cells assessed as inhibition of forskolin-induced cAMP accumulation measured after 30 mins by Eu-cAMP tracer based TR-FRET assay; type: cell-based; how it was run: as §1
D(2) dopamine receptor [26] = molecular target: T2, D(2) dopamine receptor; test: Agonist activity at human D2L receptor expressed in CHOK1 cells assessed as induction of beta-arrestin recruitment measured after 90 mins by luminescence assay; type: cell-based; how it was run: as §2
D(2) dopamine receptor [27] = molecular target: T2, D(2) dopamine receptor; test: Antagonist activity at human D2L receptor expressed in CHOK1 cells assessed as inhibition of dopamine-induced beta-arrestin recruitment measured after 90 mins by luminescence assay; type: cell-based; how it was run: as §3

T2 sequence (P14416 whole entry): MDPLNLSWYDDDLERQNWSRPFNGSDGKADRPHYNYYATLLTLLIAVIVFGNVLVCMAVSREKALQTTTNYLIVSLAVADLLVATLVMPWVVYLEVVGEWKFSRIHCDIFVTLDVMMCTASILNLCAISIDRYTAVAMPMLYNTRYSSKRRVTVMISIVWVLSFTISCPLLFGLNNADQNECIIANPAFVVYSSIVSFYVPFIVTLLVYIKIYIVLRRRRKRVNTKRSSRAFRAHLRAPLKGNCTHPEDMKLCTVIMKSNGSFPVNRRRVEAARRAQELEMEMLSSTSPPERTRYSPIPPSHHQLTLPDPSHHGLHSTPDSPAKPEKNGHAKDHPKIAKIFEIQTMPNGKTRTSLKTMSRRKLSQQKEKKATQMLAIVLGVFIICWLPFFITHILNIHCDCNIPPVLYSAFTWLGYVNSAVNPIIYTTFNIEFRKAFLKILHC
T4 sequence (P35462 whole entry, canonical isoform): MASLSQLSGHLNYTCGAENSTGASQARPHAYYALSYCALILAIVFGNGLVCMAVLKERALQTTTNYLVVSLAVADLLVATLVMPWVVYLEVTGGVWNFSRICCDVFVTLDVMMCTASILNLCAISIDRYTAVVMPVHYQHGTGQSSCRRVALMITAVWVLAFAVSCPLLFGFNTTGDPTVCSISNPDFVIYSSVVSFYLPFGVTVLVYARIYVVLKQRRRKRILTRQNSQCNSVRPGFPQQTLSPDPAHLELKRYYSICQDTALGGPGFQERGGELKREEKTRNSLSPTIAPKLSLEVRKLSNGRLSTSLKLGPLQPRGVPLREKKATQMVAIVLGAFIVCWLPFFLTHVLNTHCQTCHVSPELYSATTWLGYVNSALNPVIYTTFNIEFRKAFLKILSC
Chain of D(1A) dopamine receptor (Homo sapiens) (P21728 whole entry): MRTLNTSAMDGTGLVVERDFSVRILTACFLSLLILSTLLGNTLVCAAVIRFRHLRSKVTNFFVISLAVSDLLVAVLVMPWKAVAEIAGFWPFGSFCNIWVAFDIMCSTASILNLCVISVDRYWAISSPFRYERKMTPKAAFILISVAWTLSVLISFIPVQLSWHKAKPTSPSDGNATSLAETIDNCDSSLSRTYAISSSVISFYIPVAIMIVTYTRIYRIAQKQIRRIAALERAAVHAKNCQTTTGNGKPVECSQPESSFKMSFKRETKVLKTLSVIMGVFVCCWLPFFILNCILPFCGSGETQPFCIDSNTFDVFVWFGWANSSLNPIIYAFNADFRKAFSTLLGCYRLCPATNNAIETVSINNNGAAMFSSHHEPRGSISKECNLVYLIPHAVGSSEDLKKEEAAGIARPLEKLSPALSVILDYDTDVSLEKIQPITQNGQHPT
Chain of D(1B) dopamine receptor (Homo sapiens) (P21918 whole entry): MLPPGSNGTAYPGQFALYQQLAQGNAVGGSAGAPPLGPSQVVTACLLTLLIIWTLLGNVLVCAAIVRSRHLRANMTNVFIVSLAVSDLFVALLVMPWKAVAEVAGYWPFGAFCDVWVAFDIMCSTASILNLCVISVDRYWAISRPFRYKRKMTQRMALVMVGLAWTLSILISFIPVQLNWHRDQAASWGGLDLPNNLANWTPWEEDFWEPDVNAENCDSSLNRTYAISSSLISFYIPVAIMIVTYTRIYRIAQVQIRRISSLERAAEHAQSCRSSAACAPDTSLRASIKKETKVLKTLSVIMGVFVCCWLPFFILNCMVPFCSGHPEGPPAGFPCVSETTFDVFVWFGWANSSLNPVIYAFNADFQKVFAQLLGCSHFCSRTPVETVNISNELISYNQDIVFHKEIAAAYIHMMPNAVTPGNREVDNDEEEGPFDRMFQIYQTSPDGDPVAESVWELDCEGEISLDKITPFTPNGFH

Structure (SMILES)	Ki (D(4) dopamine receptor [1])	Emax (D(2) dopamine receptor [3])	inhibition (INH) (D(2) dopamine receptor [4])	Emax [5]	EC50 (D(4) dopamine receptor [6]; read-out: EC50)	inhibition [7]	IC50 (D(4) dopamine receptor [8])	Emax (D(2) dopamine receptor [9])	Emax (D(3) dopamine receptor [10])	Emax [12]	EC50 (D(4) dopamine receptor [13]; read-out: EC50)	inhibition [14]	IC50 (D(4) dopamine receptor [15])	Ki (D(3) dopamine receptor [16])	INH (D(2) dopamine receptor [18])	EC50 (D(3) dopamine receptor [19]; read-out: EC50)	EC50 (D(4) dopamine receptor [13])	IC50 (D(2) dopamine receptor [27])	IC50 (D(3) dopamine receptor [20])	other results
CCc1cccc(NC(=O)CN2CCN(c3ccccn3)CC2)c1	0.0679 µM	18.8%	88%	58%	0.0287 µM	58.4%	1.31 µM	18.7%	44.7%	26.2%	0.133 µM	59.7%	0.37 µM							Ki (D(4) dopamine receptor [2]): 0.00223 µM; inhibition (D(3) dopamine receptor [11]): 100%
Cc1cccc(NC(=O)CCN2CCC(c3ccccn3)CC2)c1	> 10 µM	83.1%			0.349 µM		6.34 µM	48.9%	55.4%				3.8 µM	3.04 µM	72.1%	0.97 µM	Not Active			Ki (D(3) dopamine receptor [17]): 0.51 µM; IC50 (D(3) dopamine receptor [20]; read-out: IC50): > 50 µM; Activity [21]: inactive; Activity [22]: inactive; inhibition [23]: inactive; inhibition [24]: inactive
O=C(CN1CCN(c2ccc(Cl)cn2)CC1)Nc1cncnc1	> 50 µM		76.2%				> 100 µM						> 100 µM	> 50 µM	Not Active		Not Active	Not Active	Not Active	EC50 (D(2) dopamine receptor [25]): Not Active; EC50 (D(4) dopamine receptor [6]): Not Active; EC50 (D(2) dopamine receptor [26]): Not Active; EC50 (D(3) dopamine receptor [19]): Not Active
O=C(CN1CCN(c2ccccn2)CC1)Nc1cccnc1	6.41 µM	38.6%	100%	47.3%	1.07 µM	100%	86.5 µM	21.3%		19%	2.66 µM	100%	25.8 µM	> 50 µM		2.8 µM		Not Active	Not Active	
